Assay outcomes: PubChem, several laboratories
dFosB activator – activators of delta FosB homodimer, primary screen, biochemical, fluorescence polarization, TAMRA-CDK5 oligo, single point | Protein FosB (Mus musculus), P13346 | purified delta FosB; percent of positive-control signal above neutral wells | activation, % at 25 µM | 0.99% of 340,000 active | AID 493131, 2011;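 active means mean activation above about 17%, with every replicate also reaching it, limit read from the data, passing the limit was not always enough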
HTR2A ag – mouse Htr2a agonists via beta-arrestin recruitment, primary screen, cell-based, luminescence; 5-hydroxytryptamine receptor 2A (Mus musculus), P35363; AID 624169, 2012; CHO-K1 mHTR2A beta-arrestin complementation; percent of 30 µM serotonin response; 0.66% of 360,000 active; activation, % at 7.6 µM;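 active means activation above a run cutoff, the mean activation of all tested compounds plus 3 SD, cut at about 14% in these data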
Target sequence (P35363 whole entry, looked up): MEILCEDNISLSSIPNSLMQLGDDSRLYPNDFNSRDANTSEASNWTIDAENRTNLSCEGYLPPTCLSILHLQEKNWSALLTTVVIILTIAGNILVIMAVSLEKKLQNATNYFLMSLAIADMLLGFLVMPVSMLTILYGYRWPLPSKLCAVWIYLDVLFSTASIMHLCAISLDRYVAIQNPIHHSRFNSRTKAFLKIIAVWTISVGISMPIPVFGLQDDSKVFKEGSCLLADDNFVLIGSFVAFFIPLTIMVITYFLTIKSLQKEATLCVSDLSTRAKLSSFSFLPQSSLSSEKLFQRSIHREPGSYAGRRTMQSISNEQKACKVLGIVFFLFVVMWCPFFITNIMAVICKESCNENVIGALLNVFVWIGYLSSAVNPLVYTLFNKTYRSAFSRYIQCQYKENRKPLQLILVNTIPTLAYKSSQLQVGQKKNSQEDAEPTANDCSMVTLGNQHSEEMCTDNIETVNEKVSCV
IMP-1 inhibitor – IMP-1 metallo-beta-lactamase inhibitors, primary screen, biochemical, epi-absorbance readout, Pseudomonas aeruginosa enzyme; purified IMP-1, nitrocefin hydrolysis, epi-absorbance fluorescence; 0.45% of 290,000 active; inhibition, % at 5.6 µM; AID 1556, 2009;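 active means inhibition above the mean plus 3 SD of all compounds in the same screening run, cut at about 4.5% in these data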
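Test system: recombinant IMP-1 enzyme, purified / Medium: HEPES buffer pH 7.1 with ZnSO4 and Brij 35 / Doses: single dose, 5.6 µM / Times: 25 °C, 15 min preincubation, 25 min reaction / Detection: Epi-absorbance via hydrolysed-nitrocefin quenching of white-plate fluorescence, 480/530 nm, EDTA stop / Evaluation: percent inhibition from optical density relative to buffer-blank wells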
VIM-2 inh – VIM-2 metallo-beta-lactamase inhibitors, primary screen, biochemical, epi-absorbance readout, Pseudomonas aeruginosa enzyme | purified VIM-2, nitrocefin hydrolysis, epi-absorbance fluorescence | inhibition, % at 5.6 µM | 0.89% of 290,000 active | AID 1527, 2009;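 active means inhibition above the mean of all tested compounds plus 3 SD, cutoff set per screening run, cut at about 7.5% in these data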;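 further: red hydrolysis product quenches plate fluorescence so inhibitors raise well fluorescence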
OPRM1 ag – OPRM1 agonists via beta-arrestin recruitment, confirmation, counter-screen for mouse HTR2A agonist project, cell-based, luminescence, single concentration. 5.3% of 2,300 active. shares compounds with HTR2A ag. activation, % at 9.3 µM. U2OS OPRM1 beta-arrestin PathHunter; DMSO 0%, DAMGO 9.3 µM 100%;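 active means mean activation above the mean of DMSO-only wells plus 3 SD, cut at about 0.5% in these data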
m5-HT2A ag conf – mouse HTR2A agonists, beta-arrestin recruitment, confirmation, cell-based, luminescence, CHO-K1 PathHunter, triplicate; shares compounds with HTR2A ag; DMSO 0%, 30 µM serotonin 100%; activation, % at 7.6 µM; 19% of 2,300 active;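 active means mean activation across triplicates above the hit threshold derived in the original primary screen, cut at about 15% in these data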
Numbers stand for hits; 0 = inactive; - = not tested or not shown. In the library only some 2.5% were active in any assay of this set; here they are far more common.

SMILES	dFosB activator	HTR2A ag	IMP-1 inhibitor	VIM-2 inh	OPRM1 ag	m5-HT2A ag conf
NC(=O)NCC(c1ccccc1)C1CCCCC1 (stereo not drawn)	0	0	0	0	-	-
COc1ccc(Br)c(C(=O)Nc2cccc(S(=O)(=O)N3CCOCC3)c2)c1	0	0	-	-	-	-
CCOc1ccccc1NC(=O)CCN1CCN(S(=O)(=O)c2ccc(Br)cc2)CC1	0	17	0	0	0	0
COc1ccc(Cc2c(O)nc(SCC(C)C)[nH]c2=O)cc1	0	14.5	0	0	0	0
O=C(Cn1ccc(C(F)(F)F)n1)NNC(=O)c1cccnc1	0	0	0	0	-	-
Cc1cccc(CN2CCN(C3CN(Cc4cn(Cc5ccc(F)cc5)nn4)S(=O)(=O)C3)CC2)c1 (stereo not drawn)	-	0	-	-	-	-
COc1ccc(N2CCN(c3cc(=O)n(Cc4ccc(F)cc4)c(=O)[nH]3)CC2)cc1	0	16	0	0	0	0
Cc1cccc(C)c1NC(=O)c1cn(-c2ccccc2)nc1-c1ccccc1	0	20.8	0	0	0	0
COc1ccc2c(c1)CC/C2=N\NC(=O)c1ccccc1	0	15.2	0	0	0	0
COC(=O)C1Sc2[nH]c(=O)sc2C2c3ccccc3OC(=O)C12 (stereo not drawn)	0	0	0	0	-	-
COc1ccc(NC(=O)CNS(=O)(=O)c2cccs2)cc1	0	24	0	0	0	0
COc1ccc(CNC(=O)CCCn2nc(C)n3ccnc3c2=O)cc1	0	25	0	0	0	0
COc1ccc2c(c1)OC(=O)CC2c1ccccc1OC (stereo not drawn)	0	15.6	-	-	0	0
CCC(C)n1c(SCC(=O)NCc2ccco2)nnc1-c1cccc(S(=O)(=O)N2CCOCC2)c1 (stereo not drawn)	0	15	0	0	0	0
Cc1ccc(-c2cc(C(F)(F)F)nn2-c2ccc(S(N)(=O)=O)cc2)cc1	0	20	0	0	1.1	25
CCc1nc2ccc(C(=O)N3CCNC(=O)C3)cn2c1N(C)CCC(C)C	-	0	-	-	-	-
CC1CCN(c2nc3c(c(=O)[nH]c(=O)n3C)n2CCSc2ncccn2)CC1	0	60	-	-	0	0
COc1cc(C#N)ccc1OC(=O)c1cccc(S(=O)(=O)N2CCN(C)CC2)c1	0	18	-	-	0	0
O=C(NCc1cccs1)C1CCCN1C(=O)Nc1cccc(F)c1 (stereo not drawn)	0	17	0	0	0	0
Cc1c(C(=O)CN2CCN(c3ccccc3)CC2)c2ccccc2n1C	0	0	0	0	-	-
Cc1ccc(CNC(=O)C2CCN(C(=O)Nc3ccccc3)CC2)cc1	0	0	0	0	-	-
COc1ccc2c(c1)CCCC21NC(=O)N(CC(=O)NCc2cccs2)C1=O (stereo not drawn)	0	19	-	-	0	0
Cc1ccnc(N2CCN(c3cc(C)c(C#N)c4nc5ccccc5n34)CC2)c1	0	0	0	0	-	-
CCOC(=O)[C@H]1[C@H]2COc3ccc(Cl)cc3[C@@H]2N2C(=O)c3ccc(F)cc3NC(=O)[C@@]12C	0	0	-	-	-	-
O=C(CN1CCN(c2ccccn2)CC1)Nc1ccc(Oc2ccccc2)cc1	0	33	0	0	0	92
Cc1noc(C)c1CSCC(=O)N(C)CC(=O)Nc1ccccc1Cl	0	14	0	0	0	0
Cc1noc(C)c1C(=O)N(C)CC(=O)Nc1ccc(F)c(F)c1F	0	0	-	-	-	-
COc1ccc2c(c1)CO[C@]21O[C@H](CCO)C[C@H](O)[C@H]1O	-	0	-	-	-	-
COc1ccc(S(=O)(=O)N(C)CC(=O)Nc2ccccc2OC)cc1C	0	0	0	0	-	-
